Here are results for 34 molecules from ChEMBL document CHEMBL1177709, “Molecular switch controlling the binding of anionic bile acid conjugates to human apical sodium-dependent bile acid transporter” (J Med Chem, 2010).

The assay addresses T1, Ileal sodium/bile acid cotransporter (Homo sapiens, UniProt Q12908).
T1 sequence (Q12908 whole entry): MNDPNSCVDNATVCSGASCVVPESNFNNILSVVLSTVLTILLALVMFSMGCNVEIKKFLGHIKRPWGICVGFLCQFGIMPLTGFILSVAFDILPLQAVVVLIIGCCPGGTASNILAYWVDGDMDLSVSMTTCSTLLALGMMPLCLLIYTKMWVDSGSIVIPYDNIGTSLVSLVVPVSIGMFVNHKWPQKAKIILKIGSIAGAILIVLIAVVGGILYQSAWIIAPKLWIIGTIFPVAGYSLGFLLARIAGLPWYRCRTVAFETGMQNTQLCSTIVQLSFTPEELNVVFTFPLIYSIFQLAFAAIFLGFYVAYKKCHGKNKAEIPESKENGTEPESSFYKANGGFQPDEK
The assay is described as follows: Inhibition of human ASBT expressed in MDCK cells assessed as inhibition of [3H]taurocholic acid uptake after 10 mins by liquid scintillation counting. Type of assay: cell-based. In a few lines: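 Stably transfected hASBT-MDCK cells grown in DMEM with 10% FBS, penicillin/streptomycin and 1 mg/mL geneticin, seeded at 1.5 million/well, induced with 10mM sodium butyrate for 12-17 h before study on day 4. Cells washed with chilled sodium-free buffer, lysed in NaOH, neutralized, counted.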
As a reminder, the Ki is a dissociation constant, usually derived from enzyme kinetics or from competition with a known ligand. `C[C@H](CCC(=O)N[C@@H](CCC(=O)Nc1cccc(F)c1)C(=O)O)[C@H]1CC[C@H]2[C@@H]3[C@H](O)C[C@H]4C[C@H](O)CC[C@]4(C)[C@H]3CC[C@]12C`: the Ki was found to be 1.25 µM.
For `C[C@H](CCC(=O)N[C@@H](CCC(=O)Nc1ccccc1N)C(=O)O)[C@H]1CC[C@H]2[C@@H]3[C@H](O)C[C@H]4C[C@H](O)CC[C@]4(C)[C@H]3CC[C@]12C`, the Ki was found to be 2.64 µM.
On to `C[C@H](CCC(=O)N[C@@H](CCC(=O)NCc1ccc(C(=O)O)cc1)C(=O)O)[C@H]1CC[C@H]2[C@@H]3[C@H](O)C[C@H]4C[C@H](O)CC[C@]4(C)[C@H]3CC[C@]12C`, for which the Ki was determined as 41 µM.
As to `C[C@H](CCC(=O)N[C@@H](CCC(=O)Nc1ccc(N)cc1)C(=O)O)[C@H]1CC[C@H]2[C@@H]3[C@H](O)C[C@H]4C[C@H](O)CC[C@]4(C)[C@H]3CC[C@]12C`, the Ki was 15.9 µM.
In the case of `Cc1cccc(C)c1NC(=O)CC[C@H](NC(=O)CC[C@@H](C)[C@H]1CC[C@H]2[C@@H]3[C@H](O)C[C@H]4C[C@H](O)CC[C@]4(C)[C@H]3CC[C@]12C)C(=O)O`, the Ki is 8.07 µM.
Turning to `C[C@H](CCC(=O)N[C@@H](CCC(=O)Nc1ccccc1C(C)(C)C)C(=O)O)[C@H]1CC[C@H]2[C@@H]3[C@H](O)C[C@H]4C[C@H](O)CC[C@]4(C)[C@H]3CC[C@]12C`, the Ki was determined as 3.93 µM.
With `COC(=O)c1ccccc1NC(=O)CC[C@H](NC(=O)CC[C@@H](C)[C@H]1CC[C@H]2[C@@H]3[C@H](O)C[C@H]4C[C@H](O)CC[C@]4(C)[C@H]3CC[C@]12C)C(=O)O`, the Ki was 2.3 µM.
Regarding `C[C@H](CCC(=O)N[C@@H](CCC(=O)Nc1cccc(C(=O)O)c1)C(=O)O)[C@H]1CC[C@H]2[C@@H]3[C@H](O)C[C@H]4C[C@H](O)CC[C@]4(C)[C@H]3CC[C@]12C`, the inhibition constant (Ki) came to 35.9 µM.
Take `COc1cc(NC(=O)CC[C@H](NC(=O)CC[C@@H](C)[C@H]2CC[C@H]3[C@@H]4[C@H](O)C[C@H]5C[C@H](O)CC[C@]5(C)[C@H]4CC[C@]23C)C(=O)O)cc(OC)c1`: the inhibition constant (Ki) turned out to be 5.19 µM.
As for `COC(=O)c1cccc(NC(=O)CC[C@H](NC(=O)CC[C@@H](C)[C@H]2CC[C@H]3[C@@H]4[C@H](O)C[C@H]5C[C@H](O)CC[C@]5(C)[C@H]4CC[C@]23C)C(=O)O)c1`, the Ki is 7.65 µM.
Under `Cc1ccccc1NC(=O)CC[C@H](NC(=O)CC[C@@H](C)[C@H]1CC[C@H]2[C@@H]3[C@H](O)C[C@H]4C[C@H](O)CC[C@]4(C)[C@H]3CC[C@]12C)C(=O)O` stands 2.63 µM.
`C[C@H](CCC(=O)N[C@@H](CCC(=O)Nc1ccc(C(F)(F)F)cc1)C(=O)O)[C@H]1CC[C@H]2[C@@H]3[C@H](O)C[C@H]4C[C@H](O)CC[C@]4(C)[C@H]3CC[C@]12C`: the Ki worked out at 2.02 µM.
For `C[C@H](CCC(=O)N[C@@H](CCC(=O)Nc1ccccc1C(=O)O)C(=O)O)[C@H]1CC[C@H]2[C@@H]3[C@H](O)C[C@H]4C[C@H](O)CC[C@]4(C)[C@H]3CC[C@]12C`, the Ki was 40.4 µM.
Regarding `COc1cccc(NC(=O)CC[C@H](NC(=O)CC[C@@H](C)[C@H]2CC[C@H]3[C@@H]4[C@H](O)C[C@H]5C[C@H](O)CC[C@]5(C)[C@H]4CC[C@]23C)C(=O)O)c1`, the Ki amounted to 4.22 µM.
The value for `CC(CCC(=O)NC(CCC(=O)Nc1cccc(NC(=O)OC(C)(C)C)c1)C(=O)O)C1CCC2C3C(O)CC4CC(O)CCC4(C)C3CCC12C` (centres undefined) was 6.53 µM.
Under `COC(=O)c1ccc(NC(=O)CC[C@H](NC(=O)CC[C@@H](C)[C@H]2CC[C@H]3[C@@H]4[C@H](O)C[C@H]5C[C@H](O)CC[C@]5(C)[C@H]4CC[C@]23C)C(=O)O)cc1` stands 4.03 µM.
The value for `C[C@H](CCC(=O)N[C@@H](CCC(=O)Nc1ccc(F)cc1F)C(=O)O)[C@H]1CC[C@H]2[C@@H]3[C@H](O)C[C@H]4C[C@H](O)CC[C@]4(C)[C@H]3CC[C@]12C` was 3.16 µM; that for `Cc1ccc(NC(=O)CC[C@H](NC(=O)CC[C@@H](C)[C@H]2CC[C@H]3[C@@H]4[C@H](O)C[C@H]5C[C@H](O)CC[C@]5(C)[C@H]4CC[C@]23C)C(=O)O)cc1` was 3.2 µM.
As for `CCOC(=O)c1ccc(NC(=O)CCC(NC(=O)CCC(C)C2CCC3C4C(O)CC5CC(O)CCC5(C)C4CCC23C)C(=O)O)cc1` (centres undefined), the Ki is 5.16 µM.
For `C[C@H](CCC(=O)N[C@@H](CCC(=O)Nc1ccc(C(C)(C)C)cc1)C(=O)O)[C@H]1CC[C@H]2[C@@H]3[C@H](O)C[C@H]4C[C@H](O)CC[C@]4(C)[C@H]3CC[C@]12C`, the Ki was determined as 0.275 µM.
As for `C[C@H](CCC(=O)N[C@@H](CCC(=O)Nc1ccc(C(=O)O)cc1)C(=O)O)[C@H]1CC[C@H]2[C@@H]3[C@H](O)C[C@H]4C[C@H](O)CC[C@]4(C)[C@H]3CC[C@]12C`, the Ki worked out at 108 µM.
In the case of `CC(CCC(=O)NC(CCC(=O)Nc1ccc(NC(=O)OC(C)(C)C)cc1)C(=O)O)C1CCC2C3C(O)CC4CC(O)CCC4(C)C3CCC12C` (centres undefined), the Ki is 5.26 µM.
Regarding `C[C@H](CCC(=O)N[C@@H](CCC(=O)Nc1cccc(C(C)(C)C)c1)C(=O)O)[C@H]1CC[C@H]2[C@@H]3[C@H](O)C[C@H]4C[C@H](O)CC[C@]4(C)[C@H]3CC[C@]12C`, the Ki was 0.587 µM.
Under `C[C@H](CCC(=O)N[C@@H](CCC(=O)NCc1cccc(C(=O)O)c1)C(=O)O)[C@H]1CC[C@H]2[C@@H]3[C@H](O)C[C@H]4C[C@H](O)CC[C@]4(C)[C@H]3CC[C@]12C` stands 126 µM; under `C[C@H](CCC(=O)N[C@@H](CCC(=O)Nc1cccc(N)c1)C(=O)O)[C@H]1CC[C@H]2[C@@H]3[C@H](O)C[C@H]4C[C@H](O)CC[C@]4(C)[C@H]3CC[C@]12C`, 16.3 µM; under `CCOC(=O)c1ccccc1NC(=O)CCC(NC(=O)CCC(C)C1CCC2C3C(O)CC4CC(O)CCC4(C)C3CCC12C)C(=O)O` (centres undefined), 1.15 µM.
Regarding `COc1ccccc1NC(=O)CC[C@H](NC(=O)CC[C@@H](C)[C@H]1CC[C@H]2[C@@H]3[C@H](O)C[C@H]4C[C@H](O)CC[C@]4(C)[C@H]3CC[C@]12C)C(=O)O`, the Ki came out at 3.89 µM.
On to `C[C@H](CCC(=O)N[C@@H](CCC(=O)Nc1cccc(C(=O)O)c1)C(=O)OOCc1ccccc1)[C@H]1CC[C@H]2[C@@H]3[C@H](O)C[C@H]4C[C@H](O)CC[C@]4(C)[C@H]3CC[C@]12C`, for which the Ki amounted to 2.24 µM.
As to `C[C@H](CCC(=O)N[C@@H](CCC(=O)Nc1ccccc1F)C(=O)O)[C@H]1CC[C@H]2[C@@H]3[C@H](O)C[C@H]4C[C@H](O)CC[C@]4(C)[C@H]3CC[C@]12C`, the Ki stood at 2.31 µM.
In the case of `C[C@H](CCC(=O)N[C@@H](CCC(=O)Nc1ccc(Cl)cc1)C(=O)O)[C@H]1CC[C@H]2[C@@H]3[C@H](O)C[C@H]4C[C@H](O)CC[C@]4(C)[C@H]3CC[C@]12C`, the Ki was found to be 1.91 µM.
On to `C[C@H](CCC(=O)N[C@@H](CCC(=O)Nc1ccc(F)cc1)C(=O)O)[C@H]1CC[C@H]2[C@@H]3[C@H](O)C[C@H]4C[C@H](O)CC[C@]4(C)[C@H]3CC[C@]12C`, for which the Ki was 3.02 µM.
Regarding `Cc1cccc(NC(=O)CC[C@H](NC(=O)CC[C@@H](C)[C@H]2CC[C@H]3[C@@H]4[C@H](O)C[C@H]5C[C@H](O)CC[C@]5(C)[C@H]4CC[C@]23C)C(=O)O)c1`, the Ki worked out at 0.889 µM.
As to `Cc1cccc(NC(=O)CC[C@H](NC(=O)CC[C@@H](C)[C@H]2CC[C@H]3[C@@H]4[C@H](O)C[C@H]5C[C@H](O)CC[C@]5(C)[C@H]4CC[C@]23C)C(=O)O)c1C`, the Ki stood at 4.3 µM.
The value for `COc1ccc(NC(=O)CC[C@H](NC(=O)CC[C@@H](C)[C@H]2CC[C@H]3[C@@H]4[C@H](O)C[C@H]5C[C@H](O)CC[C@]5(C)[C@H]4CC[C@]23C)C(=O)O)cc1` was 6.09 µM.
